How the values were obtained:
[1] = In vitro binding affinity towards N-methyl-D-aspartate glutamate receptor of the glutamate receptor using [3H]CPP as radioligand in rat cerebral cortical membranes.; assay type: cell membranes, Membrane
Outline: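 Rat brain membranes incubated with 10 nM [3H]CPP across a range of unlabeled antagonist concentrations. Specific binding was measured by centrifugation assay and expressed as percent inhibition versus concentration.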

[2] = organism: Rattus norvegicus; assay: Percent inhibition of glutamate activity against cGMP was determined; assay type: functional
[3] = target: Glutamate receptor ionotropic, kainate 3 (Rattus norvegicus, UniProt P42264); assay: Binding affinity towards Ionotropic glutamate receptor kainate using [3H]-kainic acid as radioligand; Inactive
Chain of Glutamate receptor ionotropic, kainate 3 (P42264 whole entry): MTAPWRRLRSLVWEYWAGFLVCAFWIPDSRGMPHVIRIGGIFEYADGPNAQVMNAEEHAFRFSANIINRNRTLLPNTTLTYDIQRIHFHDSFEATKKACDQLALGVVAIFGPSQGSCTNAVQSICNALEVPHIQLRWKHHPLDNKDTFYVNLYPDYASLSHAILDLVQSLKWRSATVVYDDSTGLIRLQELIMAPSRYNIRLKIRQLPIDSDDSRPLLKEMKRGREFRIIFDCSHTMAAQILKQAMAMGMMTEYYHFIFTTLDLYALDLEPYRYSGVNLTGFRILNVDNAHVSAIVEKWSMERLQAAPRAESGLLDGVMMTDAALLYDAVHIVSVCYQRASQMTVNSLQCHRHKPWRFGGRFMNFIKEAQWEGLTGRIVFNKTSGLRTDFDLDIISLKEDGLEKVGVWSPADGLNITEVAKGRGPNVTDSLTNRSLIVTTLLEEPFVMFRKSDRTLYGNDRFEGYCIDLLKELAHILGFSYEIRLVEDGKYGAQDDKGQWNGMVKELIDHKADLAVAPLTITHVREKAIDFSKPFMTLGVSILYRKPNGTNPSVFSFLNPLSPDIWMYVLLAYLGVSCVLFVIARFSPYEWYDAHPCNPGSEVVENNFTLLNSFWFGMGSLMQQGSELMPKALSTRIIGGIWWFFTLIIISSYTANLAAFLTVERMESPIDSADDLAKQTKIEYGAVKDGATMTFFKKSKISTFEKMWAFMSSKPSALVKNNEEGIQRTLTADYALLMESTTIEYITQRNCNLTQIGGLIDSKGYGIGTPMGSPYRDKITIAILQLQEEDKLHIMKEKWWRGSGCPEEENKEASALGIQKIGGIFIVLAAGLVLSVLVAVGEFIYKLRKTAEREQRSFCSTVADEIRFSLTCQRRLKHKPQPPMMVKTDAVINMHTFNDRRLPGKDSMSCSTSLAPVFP

[4] = target: Glutamate receptor 1 (Rattus norvegicus, UniProt P19490); assay: Binding affinity towards AMPA receptor using [3H]AMPA as radioligand; Inactive
Chain of Glutamate receptor 1 (P19490 whole entry): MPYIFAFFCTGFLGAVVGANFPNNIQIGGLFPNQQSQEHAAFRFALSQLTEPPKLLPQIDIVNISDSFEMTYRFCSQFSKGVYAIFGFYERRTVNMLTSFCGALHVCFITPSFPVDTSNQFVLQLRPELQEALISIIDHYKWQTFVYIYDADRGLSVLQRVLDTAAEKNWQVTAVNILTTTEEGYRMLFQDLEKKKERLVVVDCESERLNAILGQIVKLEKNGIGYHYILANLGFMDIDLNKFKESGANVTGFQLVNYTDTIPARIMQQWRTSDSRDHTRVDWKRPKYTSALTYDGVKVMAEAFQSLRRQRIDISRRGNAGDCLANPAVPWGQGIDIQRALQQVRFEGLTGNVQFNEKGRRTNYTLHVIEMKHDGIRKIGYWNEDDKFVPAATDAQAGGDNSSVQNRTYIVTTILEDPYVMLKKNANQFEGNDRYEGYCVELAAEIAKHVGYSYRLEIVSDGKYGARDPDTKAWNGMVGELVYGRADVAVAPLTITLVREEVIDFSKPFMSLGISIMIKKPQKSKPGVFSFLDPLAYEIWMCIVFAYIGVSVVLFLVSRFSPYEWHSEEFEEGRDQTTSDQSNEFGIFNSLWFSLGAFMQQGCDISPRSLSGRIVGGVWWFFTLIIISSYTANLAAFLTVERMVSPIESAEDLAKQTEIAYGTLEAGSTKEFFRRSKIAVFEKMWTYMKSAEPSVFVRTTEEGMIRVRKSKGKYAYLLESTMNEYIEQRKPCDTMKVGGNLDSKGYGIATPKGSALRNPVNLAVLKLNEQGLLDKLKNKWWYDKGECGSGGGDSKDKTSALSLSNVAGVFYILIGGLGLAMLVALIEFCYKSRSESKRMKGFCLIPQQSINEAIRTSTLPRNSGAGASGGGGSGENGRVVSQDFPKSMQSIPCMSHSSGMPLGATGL

Row | SMILES | Ki [1] [µM] | IC50 [2] [µM] | Ki [3] [µM] | Ki [4] [µM]
1 | O=C(O)C1CN(CCCP(=O)(O)O)CCN1 (stereo not given) | 0.131 | 0.8 | > 100 | > 100
2 | NC(CCCP(=O)(O)O)C(=O)O (stereo not given) | 0.176 | 5.5 | > 100 | > 100
3 | N[C@H](CC(=O)CP(=O)(O)O)C(=O)O | 0.109 | 5.9 | > 100 | > 100
4 | NC(CCCCCP(=O)(O)O)C(=O)O (stereo not given) [AP-7] | 0.73 | 14.1 | > 100 | > 100
5 | O=C(O)[C@@H]1C[C@H](CP(=O)(O)O)CCN1 [SELFOTEL] | 0.099 | 1.1 | > 100 | > 100

Source: ChEMBL document CHEMBL1125148, “(R)-4-oxo-5-phosphononorvaline: a new competitive glutamate antagonist at the NMDA receptor complex” (J Med Chem, 1990)
